Assay results published in ChEMBL document CHEMBL1145848, “Unique high-affinity synthetic mu-opioid receptor agonists with central- and systemic-mediated analgesia” (J Med Chem, 2003).

Legend:
[1] = target: Delta-type opioid receptor (Rattus norvegicus, UniProt P33533); experiment: Binding affinity for Opioid receptor delta 1 using [3H]DPDPE in rat brain P2 synaptosomal preparation; format: tissue-based
How it was run: (§1)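 Competition binding at equilibrium, 2 h at room temperature, on rat brain P2 synaptosomes. Nonspecific binding with 2 μM unlabeled peptide. GF/C filtration and scintillation counting. Duplicates, five to eight doses, 3–5 repeats. Ki by Cheng–Prusoff.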

[2] = target: Opioid receptors; mu & delta (Rattus norvegicus) (UniProt P33533+P33535); experiment: Receptor selectivity for the delta to mu opioid receptor; format: protein assay
Sequence of Opioid receptors; mu & delta (Rattus norvegicus) (P33533 whole entry, looked up): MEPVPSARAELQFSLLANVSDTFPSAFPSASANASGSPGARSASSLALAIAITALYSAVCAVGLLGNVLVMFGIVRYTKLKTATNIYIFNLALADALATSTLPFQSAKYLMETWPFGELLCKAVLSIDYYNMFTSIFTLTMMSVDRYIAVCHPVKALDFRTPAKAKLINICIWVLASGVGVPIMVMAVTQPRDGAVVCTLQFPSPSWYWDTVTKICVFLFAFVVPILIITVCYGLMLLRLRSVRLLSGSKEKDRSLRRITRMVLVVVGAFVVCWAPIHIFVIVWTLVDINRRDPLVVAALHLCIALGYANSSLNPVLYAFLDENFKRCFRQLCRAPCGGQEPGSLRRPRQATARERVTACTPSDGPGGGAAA
Sequence of Opioid receptors; mu & delta (Rattus norvegicus) (P33535 whole entry, looked up): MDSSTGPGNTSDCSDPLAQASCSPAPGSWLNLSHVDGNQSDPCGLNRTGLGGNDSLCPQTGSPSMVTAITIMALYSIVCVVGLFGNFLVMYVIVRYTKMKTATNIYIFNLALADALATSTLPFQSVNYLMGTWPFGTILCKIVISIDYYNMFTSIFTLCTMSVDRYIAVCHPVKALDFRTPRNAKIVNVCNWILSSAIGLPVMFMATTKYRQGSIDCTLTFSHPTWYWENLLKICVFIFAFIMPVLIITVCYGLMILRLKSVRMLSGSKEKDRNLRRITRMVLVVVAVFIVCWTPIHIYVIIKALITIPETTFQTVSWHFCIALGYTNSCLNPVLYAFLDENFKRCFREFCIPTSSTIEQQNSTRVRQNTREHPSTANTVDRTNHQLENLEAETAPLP
How it was run: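 δ/μ ratio of Ki values from rat brain P2 synaptosome competition binding ([3H]DPDPE for δ, [3H]DAGO for μ; 2 h, room temperature). Ki calculated by Cheng–Prusoff.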

Mu-type opioid receptor [3] = target: Mu-type opioid receptor (Rattus norvegicus, UniProt P33535); experiment: Binding affinity for Opioid receptor mu 1 using [3H]DAGO in rat brain P2 synaptosomal preparation; format: tissue-based; how it was run: as §1
Sequence of Mu-type opioid receptor (Rattus norvegicus, UniProt P33535) (P33535 whole entry): as the sequence (P33535 whole entry, looked up) above

Mu-type opioid receptor [4] = target: Mu-type opioid receptor (Cavia porcellus, UniProt P97266); experiment: Opioid receptor mu 1 agonism in guinea pig ileum; format: functional, tissue-based
Sequence of Mu-type opioid receptor (Cavia porcellus, UniProt P97266) (P97266 whole entry): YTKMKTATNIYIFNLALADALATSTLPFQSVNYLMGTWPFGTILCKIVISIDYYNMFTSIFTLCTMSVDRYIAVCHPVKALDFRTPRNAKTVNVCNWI
How it was run: (§2)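 Isolated tissue bioassay: mouse vas deferens for δ, guinea pig ileum for μ. Field stimulation with bipolar rectangular pulses of supramaximal voltage. Inhibition of the electrically evoked twitch measured, and IC50 taken from concentration–response curves. [D-Ala2]deltorphin I (MVD) and dermorphin (GPI) were internal standards. Five to six separate assays.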

[5] = target: T1, Delta-type opioid receptor (Mus musculus, UniProt P32300); experiment: Concentration required to double the agonist concentration to achieve the original response for Opioid receptor delta 1; format: functional; settings: read-out: pA2 (converted)
T1 sequence (P32300 whole entry): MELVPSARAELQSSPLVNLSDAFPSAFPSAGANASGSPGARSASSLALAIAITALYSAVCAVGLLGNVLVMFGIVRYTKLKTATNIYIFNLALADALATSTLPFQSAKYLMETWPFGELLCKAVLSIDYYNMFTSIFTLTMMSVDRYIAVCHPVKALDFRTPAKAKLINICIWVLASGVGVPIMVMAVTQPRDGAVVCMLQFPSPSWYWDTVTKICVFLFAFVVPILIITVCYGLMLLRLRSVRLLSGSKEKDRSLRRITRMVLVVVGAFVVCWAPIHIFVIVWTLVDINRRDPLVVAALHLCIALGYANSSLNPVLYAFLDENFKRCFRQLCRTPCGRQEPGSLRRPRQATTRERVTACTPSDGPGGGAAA
How it was run: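 Antagonism reported as pA2, the negative log of the molar antagonist concentration that doubles the agonist concentration needed for the original response. Measured in the δ bioassay, the electrically stimulated mouse vas deferens twitch preparation. n = 5–6.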

[6] = target: T1, Delta-type opioid receptor; experiment: Opioid receptor delta 1 agonism in mouse vas deferens; format: functional, tissue-based; how it was run: as §2

Sequence of Delta-type opioid receptor (Rattus norvegicus, UniProt P33533) (P33533 whole entry): as the sequence (P33533 whole entry, looked up) above

`N[C@H](Cc1ccccc1)C(=O)NCCCCNC(=O)[C@@H](N)Cc1ccccc1` was tested, and the Ki [1] was 46200 nM, the Ratio [2] was 30 and the Ki (Mu-type opioid receptor [3]) was 1530 nM.
`Cc1cc(O)cc(C)c1C[C@@H](N)C(=O)NCCCCCCNC(=O)[C@@H](N)Cc1c(C)cc(O)cc1C` was tested, and the IC50 (Mu-type opioid receptor [4]) was 3.08 nM, the Ki [1] was 46.1 nM and the Ratio [2] was 870. The Kb [5] was 794 nM, the Ki (Mu-type opioid receptor [3]) was 0.053 nM and the IC50 [6] was > 10000 nM.
`N[C@H](Cc1ccc(O)cc1)C(=O)NCCNC(=O)[C@@H](N)Cc1ccc(O)cc1` was tested, and the Ki [1] was 8290 nM, the Ratio [2] was 13 and the Ki (Mu-type opioid receptor [3]) was 648 nM.
`Cc1cc(O)cc(C)c1C[C@H](N)C(=O)NCCCCNC(=O)[C@H](N)Cc1ccc(O)cc1` gave an IC50 (Mu-type opioid receptor [4]) of 255 nM, a Ki [1] of 133 nM and a Ratio [2] of 349. The Kb [5] was 5010 nM, the Ki (Mu-type opioid receptor [3]) was 0.38 nM and the IC50 [6] was > 10000 nM.
For `Cc1cc(O)cc(C)c1C[C@@H](N)C(=O)NCCCCNC(=O)[C@@H](N)Cc1c(C)cc(O)cc1C`, the IC50 (Mu-type opioid receptor [4]) was 5.33 nM, the Ki [1] was 53.4 nM and the Ratio [2] was 1300. For the same compound, the Kb [5] was 1580 nM, the Ki (Mu-type opioid receptor [3]) was 0.041 nM and the IC50 [6] was > 10000 nM.
`Cc1cc(O)cc(C)c1C[C@@H](N)C(=O)NCCCCCCCCNC(=O)[C@@H](N)Cc1c(C)cc(O)cc1C` showed an IC50 (Mu-type opioid receptor [4]) of 53.7 nM, a Ki [1] of 14.8 nM and a Ratio [2] of 78. For the same compound, the Kb [5] was 398 nM, the Ki (Mu-type opioid receptor [3]) was 0.19 nM and the IC50 [6] was > 10000 nM.
In the case of `N[C@H](Cc1ccc(O)cc1)C(=O)NCCCCNC(=O)[C@@H](N)Cc1ccc(O)cc1`, the Ki [1] is reported as 6500 nM, the Ratio [2] is reported as 21 and the Ki (Mu-type opioid receptor [3]) is reported as 309 nM.
With `Cc1cc(O)cc(C)c1C[C@H](N)C(=O)NCCCCNC(=O)[C@H](N)Cc1ccccc1` the IC50 (Mu-type opioid receptor [4]) was 181 nM, the Ki [1] was 62 nM and the Ratio [2] was 119. For the same compound, the Kb [5] was 3160 nM, the Ki (Mu-type opioid receptor [3]) was 0.52 nM and the IC50 [6] was > 10000 nM.
For `Cc1cc(O)cc(C)c1C[C@@H](N)C(=O)NCCNC(=O)[C@@H](N)Cc1c(C)cc(O)cc1C`, the IC50 (Mu-type opioid receptor [4]) was 2840 nM, the Ki [1] was 116 nM and the Ratio [2] was 81. For the same compound, the Kb [5] was 3160 nM, the Ki (Mu-type opioid receptor [3]) was 1.43 nM and the IC50 [6] was > 10000 nM.
Work on `N[C@H](Cc1ccc(O)cc1)C(=O)NCCCCCCCCNC(=O)[C@@H](N)Cc1ccc(O)cc1` yielded a Ki [1] of 6150 nM and a Ki (Mu-type opioid receptor [3]) of 399 nM.
For `N[C@H](Cc1ccc(O)cc1)C(=O)NCCCCCCNC(=O)[C@@H](N)Cc1ccc(O)cc1`, the Ki [1] was 21900 nM, the Ratio [2] was 53 and the Ki (Mu-type opioid receptor [3]) was 410 nM.
